Glyco luc inh = increase of ERlucT glycosylation luciferase signal, primary screen, N-linked glycosylation inhibitor project, D54 ERlucT cells, luminescence, set 2. D54 ERlucT glycosylation luciferase reporter, 24 h; percent of 100 nM tunicamycin response. reporter increase, % at 12.5 µM. actives 0.23% (n = 360,000). AID 588692, 2011;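 active = mean luciferase reporter signal, scaled so untreated is 0 and the glycosylation-blocking control 100, at or above a set limit in every replicate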;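 note: luciferase carries N-glycosylation sites so blocking glycosylation raises the light; 0% = median of neutral control wells and 100% = median of 100 nM tunicamycin wells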
ALR inh = inhibitors of human ALR sulfhydryl oxidase, primary screen, biochemical, H2O2 detection, HRP-luminol luminescence, single point; FAD-linked sulfhydryl oxidase ALR (Homo sapiens), P55789; purified ALR, DTT oxidation; inhibition, % (concentration not given with the values); actives 3.8% (n = 290,000); AID 485317, 2010;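 active = mean replicate inhibition above about 79%, with every replicate also reaching it, limit read from the data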
Target sequence (P55789 whole entry, looked up): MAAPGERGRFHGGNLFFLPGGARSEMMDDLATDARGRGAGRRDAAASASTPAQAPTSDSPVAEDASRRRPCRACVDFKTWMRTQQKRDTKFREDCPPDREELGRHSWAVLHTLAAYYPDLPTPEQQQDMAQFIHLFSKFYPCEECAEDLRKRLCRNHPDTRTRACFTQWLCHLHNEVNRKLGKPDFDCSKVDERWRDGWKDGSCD
T cell HTS = modulators of CD8 T cell-vesicle binding, primary screen, mouse 2C CD8+ T cells, flow cytometry; response (vesicle binding), % at 7 µM; 2C CD8+ T cell-vesicle binding; stronger effect = lower value; actives 0.068% (n = 330,000);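 active = response, share of CD8 T cells binding vesicles, and their 90th percentile fluorescence all below set limits, cut at about 80% in these data, passing the limit was not always enough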;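 note: values below 100% mean blocked vesicle binding to the CD8+ T cells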
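Benchmarks: naked versus QL9-loaded vesicles / Assay system: purified 2C TCR transgenic mouse naive CD8+ T cells / Technique: high-throughput flow cytometry with anti-B7-1 and anti-CD8 staining / Timing: Cell–vesicle co-incubation 1.5 h at 37 °C, staining 20 min on ice / Read-out: percent CD8+ FL2 mean versus row control / Probe or stimulus: QL9-loaded Drosophila micro-vesicles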
An asterisk follows results filed as active; i = inactive; u = inconclusive; x = not tested or not shown. This excerpt belongs to a sample that is enriched for hits.

SMILES	Glyco luc inh	ALR inh	T cell HTS
Cc1ccc(NN=C2c3ccccc3-c3ccccc32)cc1	-5.7	89.0*	230.1
COCCNC(=O)C1CCCN(C(=O)c2cc(C)nn2C(C)(C)C)CC1 (stereo not drawn)	1.0	x	x
C[C@@H]1CN([C@H](C)CO)C(=O)c2cc(C#Cc3ccccc3F)cnc2O[C@@H]1CN(C)S(=O)(=O)c1ccccc1F	9.2	x	x
COc1ccc(NS(=O)(=O)N2CCOCC2)cc1	3.8	-17.8	311.9
Cc1cc(C)c(C)c(OCCN2CCOCC2)c1	4.9	0.5	258.2
Cc1ccc(N2C(=O)CC(Sc3cccs3)C2=O)cc1 (stereo not drawn)	0.7	56.1	139.8
CCC1C(=O)N=C(SCC(=O)Nc2ccccc2)NC1=O (stereo not drawn)	0.9	99.3*	468.8
COc1cc(-c2ccccc2)[nH]c(=S)n1	1.2	-2.6	391.6
CCCCCOCC1CC(C/C(C)=N/Nc2nc(-c3ccccc3)cs2)C(=O)O1 (stereo not drawn)	0.8	96.0*	183.2
CC(C)N(c1nnc(N)s1)C(C)C	-0.9	96.7*	197.6
O=C(CSc1nnc(SCc2ccccc2)s1)N/N=C/C=C\c1ccco1	8.7	97.3*	106.7
Cc1ccc(N2C(=O)C3C4C=CC(CC4)C3C2=O)c([N+](=O)[O-])c1 (stereo not drawn)	-1.9	-4.8	178.4
COc1ccccc1N/N=C/c1c(CO)cnc(C)c1O	5.2	99.9*	134.1
CCCNC(=O)C1(C)CCCN(Cc2ccc(-n3ccnc3)cc2)C1 (stereo not drawn)	2.5	x	x
Cc1cccc(C(=O)OCC(=O)NCC2COc3ccccc3O2)c1 (stereo not drawn)	0.3	-11.8	296.5
CCOc1ccc(CC(=O)NCC2(N3CCCCC3)CCCCC2)cc1	-1.4	-1.5	431.2
COc1ccccc1OCC(=O)NNC(=O)CCCC(=O)NNC(=O)COc1ccccc1OC	2.1	1.2	168.6
O=C(C1CCCN1S(=O)(=O)c1ccc(Cl)cc1)N1CCN(c2ccccc2)CC1 (stereo not drawn)	-0.4	35.4	209.9
O=C(CSc1nc(=O)n(CCCN2CCOCC2)c2c1CCCC2)Nc1ccc(F)c(F)c1	2.4	10.0	325.3
COc1ccc(S(=O)(=O)n2nc(OC(=O)c3cccs3)cc2N)cc1	1.9	74.7	393.5
COc1ccc(N=C2C(=O)N3CCCc4cccc2c43)cc1	4.1	98.6*	252.5
Cc1ccc2nc(-c3ccccc3)cc(C(=O)NNC(=O)c3csc(N4CCOCC4)n3)c2c1	-0.4	-3.4	388.3
CC(=O)Nc1ccc(SCC(=O)c2cc(C)ccc2C)cc1	-0.2	98.3*	372.2
COC(=O)c1ccc(NC(=O)c2ccc(NS(=O)(=O)c3cccc4cccnc34)cc2)cc1	14.4	5.1	63.2
O=S(=O)(N/N=C\c1ccc2c(c1)OCO2)c1ccc(Cl)cc1	-0.6	35.1	223.5
SMILES	Glyco luc inh	ALR inh	T cell HTS
CCOc1ccc(S(=O)(=O)NCCC(=O)N2CCN(C(C)=O)CC2)cc1	1.4	x	x
O=C(N/N=C/c1ccccc1O)c1cccc(C(F)(F)F)c1	-6.0	-5.8	116.4
COc1ccc(/C=N/NC(=O)OC(C)(C)C)cc1OC	-0.2	95.1*	328.0
CC(=O)N1CCOc2cc(S(=O)(=O)NCc3ccc(F)cc3)c(C)cc21	0.5	-3.0	246.0
CN(Cc1ccccc1)c1nnc(N)s1	2.1	u	352.0
CN1C(=O)C2C(c3ccc(N(C)C)cc3)=NN(Cc3ccccc3)C2C1=O (stereo not drawn)	-1.7	99.4*	211.6
CC(C)[C@H](NC(=O)N1c2ccccc2NC(=O)[C@@H]1C(C)C)C(=O)N1CCC[C@H]1C(=O)O	-0.1	-0.2	347.6
COCCn1cnc2c1c(=O)n(Cc1c(F)cccc1Cl)c(=O)n2Cc1ccccc1	4.6	-50.1	191.4
O=C(CCCN1C(=O)c2ccccc2C1=O)Nc1nnc(C2CC2)s1	-1.6	-5.2	378.8
O=C(CCN1C(=O)/C(=C/c2cccs2)SC1=S)Nc1ccc(O)cc1	-4.5	-20.6	73.5
CC(C)[N+](C)(C)CC(O)CN(c1ccccc1)c1ccccc1 (stereo not drawn)	1.0	98.3*	643.9
CCOC(=O)/C=C1\SCC(=O)N1CC(O)CN1C(=O)CS/C1=C/C(=O)OCC (stereo not drawn)	1.8	x	x
O=[N+]([O-])c1ccc(Cl)c(/C=N/n2c(COc3ccccc3)n[nH]c2=S)c1	7.0	95.8*	259.8
CC(C)Nc1ncnc2c1ncn2[C@H]1CN(C2CCCC2)C[C@@H](CO)O1	2.0	x	x
CCOc1ccc(C(C)=O)cc1Cn1c(=O)oc2ccccc21	-1.9	-4.7	282.2
COc1cc(/C=N/NC(=O)c2ccc(COc3cc(C)ccc3C(C)C)cc2)cc(OC)c1O	2.8	x	393.3
COC(=O)c1ccc(CSc2nnc(-c3ccc4c(c3)OCO4)n2-c2ccccc2)o1	2.3	-6.2	349.7
Cc1nc(-c2nnc(SCC(=O)Nc3cc(Cl)cc(Cl)c3)n2C)cs1	0.1	-2.4	424.0
O=C(Nc1cccnc1Cl)C1=NN(c2ccccc2)C(=O)CC1	2.5	-4.4	104.7
CC1(C)Oc2ccc(C(=O)N/N=C/c3ccc(O)cc3)cc2NC1=O	-0.9	99.3*	184.1
O=C(N/N=C/c1ccc(O)cc1)c1cncc(Br)c1	0.2	99.5*	x
COc1ccccc1NC(=O)CSC1CC(=O)N(c2ccc3c(c2)OCO3)C1=O (stereo not drawn)	0.2	99.6*	553.8
COc1ccc(C2C(C#N)=C(N)Oc3cc(N)ccc32)cc1 (stereo not drawn)	1.0	95.3*	164.8
CN1CCN(c2nc(-c3ccc(Cl)cc3Cl)nc3ccccc23)CC1	-2.2	-1.6	247.6
Cc1cccc(C(=O)NC2CCCCCCC2)c1	1.9	x	258.4
SMILES	Glyco luc inh	ALR inh	T cell HTS
CN1/C(=C/C(=O)c2nc(S(C)(=O)=O)ncc2Cl)C(C)(C)c2ccccc21	-11.9	97.8*	573.8
O=C(NCc1ccc(Cl)cc1)C1CCCN(c2ncnc3c2nc2n3CCCCC2)C1 (stereo not drawn)	1.0	-0.1	427.3
COc1cc(-c2nnc(SCC(=O)N3c4ccccc4Sc4ccccc43)o2)cc(OC)c1OC	0.9	0.7	986.0
Cc1ccc(NC(=S)N2CCOCC2)cc1	0.3	-1.0	247.6
COc1ccccc1N1CCN(Cc2cc(=O)n3ccsc3n2)CC1	-2.8	90.0*	324.9
CC(C)[C@H](NC(=O)c1ccccc1)C(=O)OCC(=O)c1ccccc1F	-0.6	88.4*	413.7
Cc1ccc2cccc(CC(=O)NN)c2c1	1.4	x	x
Cc1cccc(NCc2nc(-c3ccccc3)no2)c1	-3.1	91.5*	110.0
CC(C)(C)NC(=O)NC(=O)CSc1n[nH]c(-c2ccccc2Br)n1	0.1	96.3*	176.7
Cc1ccc(C2=NN=C(NC(=O)CSc3nncn3C)SC2)cc1	6.3	99.5*	267.8
Cc1ccc(OCCCC(=O)NCc2ccco2)cc1	2.0	-1.0	402.0
COc1ccc(/C=N/NC(=O)c2ccoc2C)cc1CN1CCN(c2ccc(F)cc2)CC1	-2.1	x	289.4

Source: PubChem BioAssay
